Measurements as given in ChEMBL document CHEMBL3769360, “Phthalimido-thiazoles as building blocks and their effects on the growth and morphology of Trypanosoma cruzi” (Eur J Med Chem, 2016).

How the values were obtained:
[1] = Cytotoxicity against BALB/c mouse splenocytes assessed as highest non-toxic concentration causing >90 % incorporation of [3H]-thymidine after 24 hrs by beta counting method; format: cell-based, Splenocyte; conditions: read-out: MNTD90
Summary of the method: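 BALB/c mouse splenocytes at 5 × 10^6 cells/well in RPMI-1640 with 10% inactivated FBS. Compounds were dissolved in DMSO (10 mg/mL stock) and serially diluted to 1.0, 5.0, 10, 25, 50 and 100 (final), in triplicate. Controls were saponin and medium with DMSO. 3H-thymidine was added, then 24 h at 37 °C, 5% CO2, and beta counting. Untreated = 100%; >90% incorporation counted as nontoxic.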

[2] = tested on: Trypanosoma cruzi; experiment: Trypanocidal activity against epimastigote form of Trypanosoma cruzi Dm28c after 11 days by neubauer chamber method; format: functional; conditions: 264 h
[3] = tested on: Trypanosoma cruzi; experiment: Trypanocidal activity against trypamostigote form of Trypanosoma cruzi Y infected in African green monkey Vero cells after 24 hrs by neubauer chamber method; format: functional, organism-based
Summary of the method: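 Y strain trypomastigotes harvested from Vero cell supernatants, 4 × 10^5 cells/well, compounds in triplicate, benznidazole as positive control. Incubated 24 h at 37 °C, 5% CO2. Motile parasites counted in a Neubauer chamber; untreated wells = 100%. IC50 by nonlinear regression over at least seven concentrations.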

[4] = Selectivity index, ratio of MNTD90 for cytotoxicity against BALB/c mouse splenocytes to IC50 for trypamostigote form of Trypanosoma cruzi Y infected in African green monkey Vero cells; format: toxicity, cell-based; conditions: read-out: Selectivity Index
[5] = Lipophilicity, log P of compound; format: physicochemical; conditions: octanol/water
[6] = tested on: Trypanosoma cruzi; experiment: Induction of apoptosis in trypamostigote form of Trypanosoma cruzi Y assessed as necrotic cells at 25 uM after 24 hrs by Annexin V-FITC/propidium iodide staining based flow cytometry relative to untreated control; format: functional
Summary of the method: (§1)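 Trypomastigotes (1 × 10^7) incubated 24 h at 37 °C with or without compound. Then labelled with annexin V-FITC and propidium iodide using a kit per the manufacturer's instructions and analysed by flow cytometry. Two independent experiments, each concentration in duplicate; comparison against untreated cells.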

[7] = tested on: Trypanosoma cruzi; experiment: Induction of apoptosis in trypamostigote form of Trypanosoma cruzi Y assessed as late apoptotic cells at 25 uM after 24 hrs by Annexin V-FITC/propidium iodide staining based flow cytometry relative to untreated control; format: functional; summary of the method: as §1

O=C1c2ccccc2C(=O)N1C/C=N/N=c1\scc(-c2ccc3ccccc3c2)n1-c1ccccc1
MNTC at 24 h [1]: 205 µM
IC50 [2]: 11.9 µM
IC50 [3]: 0.5 µM
selectivity ratio [4]: 410

O=C1c2ccccc2C(=O)N1C/C=N/NC(=S)Nc1ccccc1
MNTC at 24 h [1]: 50 µM
IC50 [2]: 36.9 µM

O=C1c2ccccc2C(=O)N1Nc1nc(-c2ccc(Cl)c(Cl)c2)cs1
MNTC at 24 h [1]: 2.6 µM
IC50 [2]: 69.3 µM
IC50 [3]: 88.8 µM

O=C1c2ccccc2C(=O)N1Nc1nc(-c2cccc([N+](=O)[O-])c2)cs1
MNTC at 24 h [1]: 2.7 µM
IC50 [2]: 43.2 µM
IC50 [3]: 91.1 µM

O=C1c2ccccc2C(=O)N1C/C=N/N=c1\scc(-c2ccc(-c3ccccc3)cc2)n1-c1ccccc1
MNTC at 24 h [1]: 194 µM
IC50 [2]: 44.2 µM
IC50 [3]: 98 µM

O=C1c2ccccc2C(=O)N1Nc1nc(-c2ccc3ccccc3c2)cs1
MNTC at 24 h [1]: 269 µM
IC50 [2]: 8 µM
IC50 [3]: 4.7 µM
logP [5]: 4.98

O=C1c2ccccc2C(=O)N1Nc1nc(-c2ccc(-c3ccccc3)cc2)cs1
MNTC at 24 h [1]: 252 µM
IC50 [2]: 4 µM
IC50 [3]: 27.5 µM
logP [5]: 5.66

O=C1c2ccccc2C(=O)N1Nc1nc(-c2ccccc2)cs1
MNTC at 24 h [1]: 3.1 µM
IC50 [2]: 70.2 µM
IC50 [3]: 108 µM
logP [5]: 3.98

Cc1ccc(-c2cs/c(=N\N=C\CN3C(=O)c4ccccc4C3=O)n2-c2ccccc2)cc1
MNTC at 24 h [1]: 221 µM
IC50 [2]: 57.8 µM
IC50 [3]: 33.3 µM

COc1ccc(-c2cs/c(=N\N=C\CN3C(=O)c4ccccc4C3=O)n2-c2ccccc2)cc1
MNTC at 24 h [1]: 213 µM
IC50 [3]: 10 µM

Cc1sc(NN2C(=O)c3ccccc3C2=O)nc1-c1ccc(Br)cc1
MNTC at 24 h [1]: 2.4 µM
IC50 [2]: 13.9 µM
IC50 [3]: 38.2 µM

O=C1c2ccccc2C(=O)N1Nc1nc(-c2ccc(Cl)cc2)cs1
MNTC at 24 h [1]: 2.8 µM
IC50 [2]: 30.6 µM
IC50 [3]: 86.2 µM

O=C1c2ccccc2C(=O)N1C/C=N/N=c1\scc(-c2ccc(Cl)cc2)n1-c1ccccc1
MNTC at 24 h [1]: 211 µM
IC50 [2]: 10.6 µM
IC50 [3]: 18.4 µM

O=C(Cn1ccnc1[N+](=O)[O-])NCc1ccccc1 [BENZNIDAZOLE]
IC50 [3]: 6.3 µM
selectivity ratio [4]: 15.2
Activity [6]: 56%
Activity [7]: 56%

Cc1ccc(-c2csc(NN3C(=O)c4ccccc4C3=O)n2)cc1
MNTC at 24 h [1]: 14.9 µM
IC50 [2]: 70.4 µM
IC50 [3]: 107 µM
